Data published in ChEMBL document CHEMBL1142419, “Antimycobacterial activities of novel 2-(sub)-3-fluoro/nitro-5,12-dihydro-5-oxobenzothiazolo[3,2-a]quinoline-6-carboxylic acid” (Bioorg Med Chem, 2008).
Converted amounts (≈) assume the structure as drawn.

Assays:
[1] = test system: Mycobacterium tuberculosis; assay: Antimycobacterial activity against Mycobacterium tuberculosis H37Rv by agar dilution method; format: functional
In short: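 MIC by agar dilution on Middlebrook 7H11 agar supplemented with OADC, following an NCCLS-like procedure, run in duplicate. The MDR-TB clinical isolate was resistant to isoniazid, rifampicin, ethambutol and ofloxacin.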

[2] = test system: Mycolicibacterium smegmatis; assay: Antimycobacterial activity against Mycobacterium smegmatis MC2 by agar dilution method; format: functional
In short: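 Agar dilution on Middlebrook 7H11 agar supplemented with OADC, following an NCCLS-like procedure; MIC determined in duplicate against M. smegmatis ATCC 14468 (MC²).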

Vero = assay: Cytotoxicity against african green monkey Vero cells after 72 hrs by MTT assay; format: cell-based; settings: Chlorocebus sabaeus
In short: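 Vero mammalian cells were exposed to compounds for 72 h, with testing at 62.5 µg/ml. Viability was read as cellular conversion of MTT to formazan (non-radioactive cell proliferation kit), and IC50 was reported.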

Mus musculus [3] = assay: Phototoxicity in Swiss albino mouse assessed as ear thickness at 140 mg/kg, po after 24 hrs of irradiation; format: organism-based; parameters: dose 140 mg/kg, route oral; settings: in vivo
In short: (§1)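 Female Swiss albino mice (about 2 months, 20–25 g), fasted at least 18 h, received a single oral gavage of 140 mg/kg. Groups: six per group; lomefloxacin HCl 140 mg/kg; vehicle 0.5% aqueous sodium carboxymethylcellulose at 10 ml/kg. Mice were UV-irradiated for 4 h (about 18 J/cm²). Both ears were scored for erythema, edema and ear thickness (left/right averaged) pre-dose, at end of irradiation, and at about 24, 48, 72 and 96 h. Ear thickness change from baseline was tested by Student's t-tests.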

Mus musculus [4] = assay: Phototoxicity in Swiss albino mouse assessed as ear thickness at 140 mg/kg, po after 96 hrs of irradiation; format: organism-based; parameters: dose 140 mg/kg, route oral; settings: in vivo; in short: as §1
Mus musculus [5] = assay: Phototoxicity in Swiss albino mouse assessed as ear thickness at 140 mg/kg, po after 48 hrs of irradiation; format: organism-based; parameters: dose 140 mg/kg, route oral; settings: in vivo; in short: as §1
[6] = Inhibition of Mycobacterium smegmatis DNA gyrase supercoiling activity; parameters: species or system Mycolicibacterium smegmatis
Mus musculus [7] = assay: (§2) Phototoxicity in Swiss albino mouse assessed as erythema incidence at 140 mg/kg, po after 48 hrs of irradiation; format: organism-based; parameters: dose 140 mg/kg, route oral; settings: in vivo; in short: as §1
Mus musculus [8] = assay: Phototoxicity in Swiss albino mouse assessed as erythema incidence at 140 mg/kg, po after 96 hrs of irradiation; format: organism-based; parameters: dose 140 mg/kg, route oral; settings: in vivo; in short: as §1
Mus musculus [9] = assay: Phototoxicity in Swiss albino mouse assessed as ear thickness at 140 mg/kg, po after 4 hrs of irradiation; format: organism-based; parameters: dose 140 mg/kg, route oral; settings: in vivo; in short: as §1
Mus musculus [10] = assay: Phototoxicity in Swiss albino mouse assessed as erythema incidence at 140 mg/kg, po after 24 hrs of irradiation; format: organism-based; parameters: dose 140 mg/kg, route oral; settings: in vivo; in short: as §1
Mus musculus [11] = assay: Phototoxicity in Swiss albino mouse assessed as ear thickness at 140 mg/kg, po after 72 hrs of irradiation; format: organism-based; parameters: dose 140 mg/kg, route oral; settings: in vivo; in short: as §1
Mus musculus [12] = assay: as §2; format: organism-based; parameters: dose 140 mg/kg, route oral; settings: in vivo; in short: as §1; remark: listed apart in the source
Mus musculus [13] = assay: Phototoxicity in Swiss albino mouse assessed as erythema incidence at 140 mg/kg, po after 4 hrs of irradiation; format: organism-based; parameters: dose 140 mg/kg, route oral; settings: in vivo; in short: as §1
[14] = test system: Mycobacterium tuberculosis; assay: Antimycobacterial activity against Mycobacterium tuberculosis ATCC 35801 infected in CD1 mouse assessed as bacterial load in spleen at 50 mg/kg, ip after 10 days; format: functional; settings: route intraperitoneal
In short: (§3)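 Six-week-old female CD-1 mice, six per group, infected intravenously via caudal vein with ~10⁷ viable M. tuberculosis ATCC 35801. Intraperitoneal dosing began 10 days after inoculation and ran 10 days. On day 35 post-infection, spleens and right lungs were removed and homogenized. Serial 10-fold dilutions were plated on 7H10 agar (37 °C, ambient air, 4 weeks). Log CFU compared against vehicle-treated controls.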

[15] = test system: Mycobacterium tuberculosis; assay: Antimycobacterial activity against Mycobacterium tuberculosis ATCC 35801 infected in CD1 mouse assessed as bacterial load in lung at 50 mg/kg, ip after 10 days; format: functional; settings: route intraperitoneal; in short: as §3
[16] = test system: Mycobacterium tuberculosis; assay: Antimycobacterial activity against Mycobacterium tuberculosis ATCC 35801 infected in CD1 mouse assessed as bacterial load in lung at 25 mg/kg, ip after 10 days; format: functional; settings: route intraperitoneal; in short: as §3
[17] = test system: Mycobacterium tuberculosis; assay: Antimycobacterial activity against Mycobacterium tuberculosis ATCC 35801 infected in CD1 mouse assessed as bacterial load in spleen at 25 mg/kg, ip after 10 days; format: functional; settings: route intraperitoneal; in short: as §3

| Compound | MIC [1] [µM] | MIC [2] [µM] | IC50 (Vero) [µM] | also measured |
| --- | --- | --- | --- | --- |
| O=C(O)c1c(=O)c2cc(F)c(N3CCN(C(=O)c4ccco4)CC3)cc2n2c1sc1ccccc12 | 6.37 (≈ 3.13 µg/mL) | 50.9 (≈ 25 µg/mL) | – | – |
| O=C(O)c1cn2c(n1)CN(c1cc3c(cc1F)c(=O)c(C(=O)O)c1sc4ccccc4n13)CC2 | 3.26 (≈ 1.56 µg/mL) | 52.2 (≈ 25 µg/mL) | > 131 | – |
| O=C(O)c1c(=O)c2cc([N+](=O)[O-])c(N3CCN(C(=O)C4COc5ccccc5O4)CC3)cc2n2c1sc1ccccc12 (stereo not given) | 10.7 (≈ 6.25 µg/mL) | 85.2 (≈ 50 µg/mL) | – | – |
| COc1ccc(CC2C3=C(CCCC3)CCN2c2cc3c(cc2[N+](=O)[O-])c(=O)c(C(=O)O)c2sc4ccccc4n23)cc1 (stereo not given) | 10.5 (≈ 6.25 µg/mL) | 83.9 (≈ 50 µg/mL) | – | – |
| Cc1onc(-c2c(F)cccc2F)c1C(=O)N1CCN(c2cc3c(cc2[N+](=O)[O-])c(=O)c(C(=O)O)c2sc4ccccc4n23)CC1 | 4.85 (≈ 3.13 µg/mL) | 77.5 (≈ 50 µg/mL) | – | – |
| COc1cc2c(cc1OC)CN(c1cc3c(cc1[N+](=O)[O-])c(=O)c(C(=O)O)c1sc4ccccc4n13)CC2 | 1.47 (≈ 0.781 µg/mL) | 47 (≈ 25 µg/mL) | 118 | – |
| COc1ccc(CC2C3=C(CCCC3)CCN2c2cc3c(cc2F)c(=O)c(C(=O)O)c2sc4ccccc4n23)cc1 (stereo not given) | 5.5 (≈ 3.13 µg/mL) | 44 (≈ 25 µg/mL) | – | – |
| CCN(CC)C(=O)C1CCCN(c2cc3c(cc2[N+](=O)[O-])c(=O)c(C(=O)O)c2sc4ccccc4n23)C1 (stereo not given) | 2.99 (≈ 1.56 µg/mL) | 95.7 (≈ 50 µg/mL) | 59.8 | – |
| O=C(O)c1cn2c(n1)CN(c1cc3c(cc1[N+](=O)[O-])c(=O)c(C(=O)O)c1sc4ccccc4n13)CC2 | 1.54 (≈ 0.778 µg/mL) | 98.2 (≈ 49.6 µg/mL) | 124 | – |
| O=C(O)c1c(=O)c2cc(F)c(N3CCC(O)(c4ccc(Cl)cc4)CC3)cc2n2c1sc1ccccc12 | 0.36 (≈ 0.188 µg/mL) | 2.98 (≈ 1.56 µg/mL) | 120 | Activity (Mus musculus [3]): 0.31 mm; Activity (Mus musculus [4]): 0.3 mm; Activity (Mus musculus [5]): 0.29 mm; IC50 [6]: 40 µg/mL (≈ 76.5 µM); Activity (Mus musculus [7]): Non-toxic; Activity (Mus musculus [8]): Non-toxic; Activity (Mus musculus [9]): 0.32 mm; Activity (Mus musculus [10]): Non-toxic; Activity (Mus musculus [11]): 0.32 mm; Activity (Mus musculus [12]): Non-toxic; Activity (Mus musculus [13]): Non-toxic |
| O=C(O)c1c(=O)c2cc([N+](=O)[O-])c(N3CCC(N4CCCCC4)CC3)cc2n2c1sc1ccccc12 | 3.08 (≈ 1.56 µg/mL) | 98.7 (≈ 50 µg/mL) | 61.7 | – |
| O=C(O)c1c(=O)c2cc([N+](=O)[O-])c(N3CCSCC3)cc2n2c1sc1ccccc12 | 7.09 (≈ 3.13 µg/mL) | 113 (≈ 50 µg/mL) | – | – |
| O=C(O)c1c(=O)c2cc([N+](=O)[O-])c(N3CCN(C(=O)c4ccco4)CC3)cc2n2c1sc1ccccc12 | 6.04 (≈ 3.13 µg/mL) | 48.2 (≈ 25 µg/mL) | – | – |
| COc1cc2c(cc1OC)CN(c1cc3c(cc1F)c(=O)c(C(=O)O)c1sc4ccccc4n13)CC2 | 1.55 (≈ 0.782 µg/mL) | 6.2 (≈ 3.13 µg/mL) | > 124 | – |
| CC1CN(c2cc3c(cc2F)c(=O)c(C(=O)O)c2sc4ccccc4n23)CC(C)O1 (stereo not given) | 7.34 (≈ 3.13 µg/mL) | 29.3 (≈ 12.5 µg/mL) | – | – |
| CN1CCN(c2cc3c(cc2[N+](=O)[O-])c(=O)c(C(=O)O)c2sc4ccccc4n23)CC1c1ccccc1 (stereo not given) | 12.2 (≈ 6.25 µg/mL) | 97.2 (≈ 50 µg/mL) | – | – |
| COc1c(N2CCNC(C)C2)c(F)cc2c(=O)c(C(=O)O)cn(C3CC3)c12 (stereo not given) [GATIFLOXACIN] | 1.04 (≈ 0.39 µg/mL) | 2.08 (≈ 0.781 µg/mL) | > 155 | Log10 cfu [14]: 6.92; Log10 cfu [15]: 6.02 |
| NNC(=O)c1ccncc1 [ISONIAZID] | 0.36 (≈ 0.0494 µg/mL) | 45.6 (≈ 6.25 µg/mL) | > 456 | Log10 cfu [16]: 5.86; Log10 cfu [17]: 4.71 |
| CCn1cc(C(=O)O)c(=O)c2cc(F)c(N3CCNC(C)C3)c(F)c21 (stereo not given) [LOMEFLOXACIN] | – | – | – | Activity (Mus musculus [3]): 0.48 mm; Activity (Mus musculus [4]): 0.6 mm; Activity (Mus musculus [5]): 0.53 mm; Activity (Mus musculus [7]): Toxic; Activity (Mus musculus [8]): Toxic; Activity (Mus musculus [9]): 0.4 mm; Activity (Mus musculus [10]): Toxic; Activity (Mus musculus [11]): 0.64 mm; Activity (Mus musculus [12]): Toxic; Activity (Mus musculus [13]): Toxic |
